Series [1] concerns Mycobacterium tuberculosis. In words: Bactericidal activity against Mycobacterium bovis BCG ATCC 35734 assessed as increase in propidium iodide uptake at 4 uM after 1 to 5 days by flow cytometry. The class given is functional, organism-based. The settings on record: BCG str. ATCC 35743.
For series [2], the system named is Mycobacterium tuberculosis. In words: Bactericidal activity against Mycobacterium bovis BCG ATCC 35734 assessed as reduction in colony forming units at 4 uM after 1 to 5 days by time kill assay. The class given is functional, organism-based. As to conditions: BCG str. ATCC 35743.
Series [3] relates to Mycobacterium tuberculosis. In words: Bactericidal activity against Mycobacterium bovis BCG ATCC 35734 assessed as reduction in colony forming units at 1.6 uM after 1 to 5 days by time kill assay. The format is functional, organism-based. The settings on record: BCG str. ATCC 35743.
Series [4] deals with Mycobacterium tuberculosis. In words: Bactericidal activity against Mycobacterium bovis BCG ATCC 35734 assessed as increase in propidium iodide uptake at 1.6 uM after 1 to 5 days by flow cytometry. As to conditions: BCG str. ATCC 35743. The class given is functional, organism-based.
Series [5] has as its system Mycobacterium tuberculosis. In words: Bactericidal activity against Mycobacterium bovis BCG ATCC 35734 assessed as reduction in membrane potential by measuring red to green fluorescent ratio at 12 uM measured at 20 mins to 3 hrs by DiOC2-dye based fluorescence assay. The format is functional, organism-based. The settings on record: BCG str. ATCC 35743.
In series [6] the test system is Mycobacterium tuberculosis. In words: Bactericidal activity against Mycobacterium bovis BCG ATCC 35734 assessed as cell elongation at 12 uM after 1 to 5 days by acid-fast staining-based light microscopy. The format is functional, organism-based. The settings on record: BCG str. ATCC 35743.
The subject of series [7] is Mycobacterium tuberculosis. In words: Bactericidal activity against Mycobacterium bovis BCG ATCC 35734 assessed as reduction in oxygen consumption at 5 times MIC90 after 1 hr by methylene blue-based assay. The class given is functional, organism-based. As to conditions: BCG str. ATCC 35743.
Series [8] in a line: Hemolytic activity against human RBC after 1 hr. The class given is ADME, cell-based, Erythrocyte. The settings on record: human red blood cells (erythrocytes). In a few lines: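 Human red blood cells were exposed to compound, and lysis was scaled against Triton X-100 (2% v/v), taken as 100% hemolysis. HC50 was the concentration lysing 50% of cells, averaged over two or more separate determinations.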

Series [9] relates to Mycobacterium tuberculosis. In words: Bactericidal activity against Mycobacterium bovis BCG ATCC 35734 assessed as reduction in oxygen consumption at 10 times MIC90 after 1 hr by methylene blue-based assay. The class given is functional, organism-based. As to conditions: BCG str. ATCC 35743.
Series [10] has as its system Lipid bilayer. In words: Binding affinity to DMPG vesicles assessed as increase in melting transition temperature by differential scanning calorimetric analysis. In a few lines: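 Compound-loaded vesicles of negatively charged dimyristoylphosphatidylglycerol, used as a bacterial membrane surrogate, were scanned by differential scanning calorimetry. The gel-to-liquid melting endotherm was read for melting temperature (Tm) and calorimetric enthalpy (ΔH).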
A general note: Differential scanning calorimetry records heat flow against a reference as temperature is scanned.

For series [11], the system named is Mycobacterium tuberculosis. In words: Bactericidal activity against Mycobacterium bovis BCG ATCC 35734 assessed as increase in propidium iodide uptake at 6 uM after 1 to 5 days by flow cytometry. The format is functional, organism-based. As to conditions: BCG str. ATCC 35743. On the technique in general: A flow cytometer gives signals particle by particle.
In series [12] the test system is Mycobacterium tuberculosis. In words: Antibacterial activity against Mycobacterium bovis BCG ATCC 35734 after 5 days by broth dilution method. The format is functional. The settings on record: BCG str. ATCC 35743, 120 h. An outline of the steps:
(§1)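 Broth dilution; growth read by turbidity; MIC50 and MIC90 are the concentrations reducing growth by 50% and 90% relative to untreated controls; average of two or more separate determinations.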

For series [13], the system named is Mycobacterium tuberculosis. In words: Bactericidal activity against Mycobacterium bovis BCG ATCC 35734 assessed as reduction in membrane potential by measuring red to green fluorescent ratio at 12 uM measured after 1 to 5 days by DiOC2-dye based fluorescence assay. The format is functional, organism-based. As to conditions: BCG str. ATCC 35743. An outline of the steps: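 Membrane potential in treated BCG cultures tracked as DiOC2 red/green fluorescence ratio over extended exposure of 1, 3 and 5 days.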

In series [14] the test system is Mycobacterium tuberculosis. In words: Bactericidal activity against Mycobacterium bovis BCG ATCC 35734 assessed as reduction in colony forming units after 5 days. The format is functional, BCG str. ATCC 35743.
In series [15] the test system is Mycobacterium tuberculosis. In words: Bactericidal activity against Mycobacterium bovis BCG ATCC 35734 assessed as reduction in oxygen consumption at 15 times MIC90 after 1 hr by methylene blue-based assay. The format is functional, organism-based. As to conditions: BCG str. ATCC 35743.
The subject of series [16] is Mycobacterium tuberculosis. In words: Bactericidal activity against Mycobacterium bovis BCG ATCC 35734 assessed as suppression of reductive capacity by measuring decrease in formazan formation after 0.5 to 1 hr by MTT reduction assay. The format is functional, organism-based. The settings on record: BCG str. ATCC 35743. In a few lines:
(§2)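 BCG cultures exposed to 0.2–100 μM for 30 min and 1 h, then MTT added; formazan production read at 595 nm against drug-free basal absorbance; CCCP 100 μM reference; representative of two independent experiments.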
(Tetrazolium dyes change colour on reduction, which living cells bring about.)

The subject of series [17] is Mycobacterium tuberculosis. In words: Bactericidal activity against Mycobacterium bovis BCG ATCC 35734 assessed as reduction in colony forming units at 6 uM after 1 to 5 days by time kill assay. The format is functional, organism-based. As to conditions: BCG str. ATCC 35743.
Series [18] relates to Mycobacterium tuberculosis. In words: Bactericidal activity Mycobacterium bovis BCG ATCC 35734 assesses as cell death at 15 times MIC90 after 1 hr in presence of methylene blue. The class given is functional, organism-based. As to conditions: BCG str. ATCC 35743.
Series [19] concerns Mycobacterium tuberculosis. In words: Antibacterial activity against Mycobacterium tuberculosis H37Rv ATCC 27294 after 7 days by broth dilution method. The class given is functional. As to conditions: H37Rv ATCC 27294, 168 h. In a few lines: as §1
Series [20] has as its system Vero C1008. In words: Cytotoxicity against African green monkey Vero E6 cells assessed as reduction in cell viability after 48 hrs by cell titre 96 aqueous one solution-based assay. The settings on record: Chlorocebus sabaeus, Vero C1008, 48 h. In a few lines:
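Vero cell viability was compared with untreated control cells. IC50 was taken as the concentration giving 50% loss of viability, averaged over two or more separate determinations.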

In series [21] the test system is Mycobacterium tuberculosis. In words: Bactericidal activity against Mycobacterium bovis BCG ATCC 35734 assessed as reduction in membrane potential by measuring red to green fluorescent ratio at 100 uM measured at 3 hrs by DiOC2-dye based fluorescence assay. The format is functional, organism-based. The settings on record: BCG str. ATCC 35743.
In series [22] the test system is Mycobacterium tuberculosis. In words: Bactericidal activity against Mycobacterium bovis BCG ATCC 35734 assessed as suppression of reductive capacity by measuring decrease in formazan formation at 100 uM after 0.5 to 1 hr by MTT reduction assay. The arrangement: scale not given: the % may be the effect or the level left. The format is functional. In a few lines:
as §2

Calls of active or inactive are those of the source. The rule behind the calls is not given here.

Take `CCCCCCCCn1cc(CN2CCC3(CCc4ccccc43)CC2)c2ccc(OC)cc21`: the result in series [1] and in [2] was Active.

As to `NNC(=O)c1ccncc1`, the result in series [3] was Active. Moreover, in series [4], the outcome was inactive.

Take `COc1cccc2ccn(CCCCC[P+](c3ccccc3)(c3ccccc3)c3ccccc3)c12.[I-]`: the result in series [5], in series [6], in series [9], in series [11], in series [13] and in series [15] was Active. For the same compound, the outcome in series [17] was Active. The result in series [7] was inactive. In series [8], the HC50 (in general, the concentration that lyses half of the red blood cells) at 1 h was over 300 µM. Besides, the ΔTm (usually the change in melting temperature against a reference sample) in series [10] turned out to be 1 °C. Moreover, the MIC50 in series [12] and in series [19] was 2 µM throughout. For the same compound, the MIC90 – broadly, an inhibitory concentration at the 90% level, which refers to growth in some studies and to a panel of isolates in others – in series [12] was 3 µM; in series [19] it was 6 µM. Further, in [14], the MBC99 worked out at 3 µM. Further, the MBC in series [14] (Mycobacterium tuberculosis, BCG ATCC 35734, 120 h, read-out: MBC99.9) came out at 6 µM. The Activity entry in [16] was “Dose-dependent effect”; in [18] it was “Toxic”. For the same compound, the IC50 (usually the concentration that inhibits the measured activity by half) in series [20] was found to be 18 µM.

With `N#CC(C#N)=NNc1cccc(Cl)c1` [CARBONYL CYANIDE M-CHLOROPHENYLHYDRAZONE], the result in series [21] was Active. Also, the Activity in series [22] is 50%.
